Laboratory results: ChEMBL document CHEMBL1153439, “Design, synthesis, antimicrobial activity and molecular modeling studies of novel benzofuroxan derivatives against Staphylococcus aureus” (2009)
Converted amounts (≈) assume the structure as drawn.

Legend:
Assay type in all cases: functional
[1] = system: Staphylococcus aureus; assay: Antibacterial activity against Staphylococcus aureus ATCC 25923 after 18 hrs by phase 1 broth microdilution method; settings: ATCC 25923, 18 h
How it was run: (§1)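 Phase I: twofold serial dilutions in Tryptic Soy Broth, 96-well plates, concentrations […]. Stocks in DMSO/TSB 1:10 v/v, with final DMSO 5.0–0.01%. Inoculum was set to 0.5 McFarland, then diluted in saline and TSB. Plates ran 18 h at 35 °C. MIC is the lowest concentration without visible growth, in triplicate. Sterility was read at 24 and 48 h. Ampicillin, chloramphenicol and vancomycin were controls.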

[2] = system: Staphylococcus aureus; assay: Antibacterial activity against Staphylococcus aureus ATCC 25923 after 18 hrs by phase 2 broth microdilution method; settings: ATCC 25923, 18 h
How it was run: (§2)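 Phase II narrowed the phase I MIC in Tryptic Soy Broth. Stock was made at twice the phase I MIC, then diluted 10% stepwise with TSB through column 11. Final DMSO was 2.5–1.0%. Positive growth control wells received TSB. Inoculum was prepared as in phase I and plates were incubated 18 h at 35 °C.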

[3] = system: Staphylococcus aureus; assay: Antibacterial activity against multidrug-resistant Staphylococcus aureus 3SP/R33 after 18 hrs by phase 1 broth microdilution method; how it was run: as §1
[4] = system: Staphylococcus aureus; assay: Antibacterial activity against multidrug-resistant Staphylococcus aureus 3SP/R33 after 18 hrs by phase 2 broth microdilution method; how it was run: as §2
[5] = system: Staphylococcus aureus; assay: Antibacterial activity against multidrug-resistant vancomycin-intermediate Staphylococcus aureus VISA3 after 18 hrs phase 1 by broth microdilution method; how it was run: as §1
[6] = system: Staphylococcus aureus; assay: Antibacterial activity against multidrug-resistant vancomycin-intermediate Staphylococcus aureus VISA3 after 18 hrs phase 2 by broth microdilution method; how it was run: as §2
[7] = system: Staphylococcus aureus; assay: Antibacterial activity against Staphylococcus aureus ATCC 25923 after 18 hrs by broth microdilution method; settings: ATCC 25923, 18 h
How it was run: (§3)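 Broth microdilution in Tryptic Soy Broth in 96-well plates, with DMSO as solvent at no more than 5% of the total. Inoculum was set to 0.5 McFarland and diluted in saline and TSB. Plates were incubated 18 h at 35 °C. MIC is the lowest concentration without visible growth. The MIC was determined in two phases, the second narrowing the first.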

[8] = system: Staphylococcus aureus; assay: Antibacterial activity against multidrug-resistant Staphylococcus aureus 3SP/R33 after 18 hrs by broth microdilution method; how it was run: as §3
[9] = system: Staphylococcus aureus; assay: Antibacterial activity against multidrug-resistant vancomycin-intermediate Staphylococcus aureus VISA3 after 18 hrs by broth microdilution method; how it was run: as §3

SMILES | MIC [1] | MIC [2] | MIC [3] | MIC [4] | MIC [5] | MIC [6] | MIC [7] | MIC [8] | MIC [9]
Cc1ccc(C(=O)N/N=C/c2ccc3c(c2)no[n+]3[O-])cc1 | 20 µg/mL (≈ 67.5 µM) | 21 µg/mL (≈ 70.9 µM) | 20 µg/mL (≈ 67.5 µM) | 21 µg/mL (≈ 70.9 µM) | 20 µg/mL (≈ 67.5 µM) | 21 µg/mL (≈ 70.9 µM) | – | – | –
O=C(N/N=C/c1ccc2c(c1)no[n+]2[O-])c1ccc(Br)cc1 | 10 µg/mL (≈ 27.7 µM) | 18 µg/mL (≈ 49.8 µM) | 10 µg/mL (≈ 27.7 µM) | 18 µg/mL (≈ 49.8 µM) | 10 µg/mL (≈ 27.7 µM) | 18 µg/mL (≈ 49.8 µM) | – | – | –
O=C(N/N=C/c1ccc2c(c1)no[n+]2[O-])c1ccc(Cl)cc1 | 10 µg/mL (≈ 31.6 µM) | 15.3 µg/mL (≈ 48.3 µM) | 10 µg/mL (≈ 31.6 µM) | 15.3 µg/mL (≈ 48.3 µM) | 10 µg/mL (≈ 31.6 µM) | 15.3 µg/mL (≈ 48.3 µM) | – | – | –
CC(=O)c1ccc(C(=O)N/N=C/c2ccc3c(c2)no[n+]3[O-])cc1 | 20 µg/mL (≈ 61.7 µM) | 21.2 µg/mL (≈ 65.4 µM) | 20 µg/mL (≈ 61.7 µM) | 21.2 µg/mL (≈ 65.4 µM) | 20 µg/mL (≈ 61.7 µM) | 21.2 µg/mL (≈ 65.4 µM) | – | – | –
O=C(N/N=C/c1ccc2c(c1)no[n+]2[O-])c1ccccc1 | 10 µg/mL (≈ 35.4 µM) | 16.2 µg/mL (≈ 57.4 µM) | 10 µg/mL (≈ 35.4 µM) | 16.2 µg/mL (≈ 57.4 µM) | 10 µg/mL (≈ 35.4 µM) | 16.2 µg/mL (≈ 57.4 µM) | – | – | –
Nc1ccc(C(=O)N/N=C/c2ccc3c(c2)no[n+]3[O-])cc1 | 10 µg/mL (≈ 33.6 µM) | 15.3 µg/mL (≈ 51.5 µM) | 10 µg/mL (≈ 33.6 µM) | 15.3 µg/mL (≈ 51.5 µM) | 10 µg/mL (≈ 33.6 µM) | 15.3 µg/mL (≈ 51.5 µM) | – | – | –
N#Cc1ccc(C(=O)N/N=C/c2ccc3c(c2)no[n+]3[O-])cc1 | 20 µg/mL (≈ 65.1 µM) | 26.2 µg/mL (≈ 85.3 µM) | 20 µg/mL (≈ 65.1 µM) | 26.2 µg/mL (≈ 85.3 µM) | 20 µg/mL (≈ 65.1 µM) | 26.2 µg/mL (≈ 85.3 µM) | – | – | –
O=C(N/N=C/c1ccc2c(c1)no[n+]2[O-])c1ccc(O)cc1 | 20 µg/mL (≈ 67.1 µM) | 26.2 µg/mL (≈ 87.8 µM) | 20 µg/mL (≈ 67.1 µM) | 26.2 µg/mL (≈ 87.8 µM) | 20 µg/mL (≈ 67.1 µM) | 26.2 µg/mL (≈ 87.8 µM) | – | – | –
O=C(N/N=C/c1ccc2c(c1)no[n+]2[O-])c1ccc(F)cc1 | 10 µg/mL (≈ 33.3 µM) | 14.6 µg/mL (≈ 48.6 µM) | 10 µg/mL (≈ 33.3 µM) | 14.6 µg/mL (≈ 48.6 µM) | 10 µg/mL (≈ 33.3 µM) | 14.6 µg/mL (≈ 48.6 µM) | – | – | –
O=C(N/N=C/c1ccc2c(c1)no[n+]2[O-])c1ccc(I)cc1 | 20 µg/mL (≈ 49 µM) | 23.6 µg/mL (≈ 57.8 µM) | 20 µg/mL (≈ 49 µM) | 23.6 µg/mL (≈ 57.8 µM) | 20 µg/mL (≈ 49 µM) | 23.6 µg/mL (≈ 57.8 µM) | – | – | –
O=C(N/N=C/c1ccc2c(c1)no[n+]2[O-])c1ccc(C(F)(F)F)cc1 | 10 µg/mL (≈ 28.6 µM) | 13.1 µg/mL (≈ 37.4 µM) | 10 µg/mL (≈ 28.6 µM) | 13.1 µg/mL (≈ 37.4 µM) | 10 µg/mL (≈ 28.6 µM) | 13.1 µg/mL (≈ 37.4 µM) | – | – | –
COc1ccc(C(=O)N/N=C/c2ccc3c(c2)no[n+]3[O-])cc1 | 10 µg/mL (≈ 32 µM) | 16.2 µg/mL (≈ 51.9 µM) | 10 µg/mL (≈ 32 µM) | 16.2 µg/mL (≈ 51.9 µM) | 10 µg/mL (≈ 32 µM) | 16.2 µg/mL (≈ 51.9 µM) | – | – | –
CN(C)c1ccc(C(=O)N/N=C/c2ccc3c(c2)no[n+]3[O-])cc1 | > 80 µg/mL | – | > 80 µg/mL | – | > 80 µg/mL | – | – | – | –
NS(=O)(=O)c1ccc(C(=O)N/N=C/c2ccc3c(c2)no[n+]3[O-])cc1 | > 80 µg/mL | – | > 80 µg/mL | – | > 80 µg/mL | – | – | – | –
CC1(C)S[C@@H]2[C@H](NC(=O)[C@H](N)c3ccccc3)C(=O)N2[C@H]1C(=O)O [AMPICILLIN] | – | – | – | – | – | – | 0.1 µg/mL (≈ 0.286 µM) | – | –
O=C(N[C@H](CO)[C@H](O)c1ccc([N+](=O)[O-])cc1)C(Cl)Cl [CHLORAMPHENICOL] | – | – | – | – | – | – | 2 µg/mL (≈ 6.19 µM) | 32 µg/mL (≈ 99 µM) | 32 µg/mL (≈ 99 µM)
